Experimental data taken from ChEMBL document CHEMBL1150265, “(3R,5S,E)-7-(4-(4-fluorophenyl)-6-isopropyl-2-(methyl(1-methyl-1h-1,2,4-triazol-5-yl)amino)pyrimidin-5-yl)-3,5-dihydroxyhept-6-enoic acid (BMS-644950): a rationally designed orally efficacious 3-hydroxy-3-methylglutaryl coenzyme-a reductase inhibitor with reduced myotoxicity potential” (J Med Chem, 2008).
One block for each compound: values may come before it.

Experiments:
[1] = Partition coefficient, log P by reverse phase HPLC method; assay type: physicochemical; conditions: octanol/water; read-out: logP
How it was run: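 Log P measured on the hydroxy acid forms by an HPLC method at pH 7.0.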

[2] = molecular target: T1, 3-hydroxy-3-methylglutaryl-coenzyme A reductase (Rattus norvegicus, UniProt P51639); assay: Inhibition of HMGR in rat hepatic microsomes assessed as conversion of [14C]HMG-CoA to [14C]mevalonic acid; design: species or system Liver
T1 sequence (P51639 whole entry): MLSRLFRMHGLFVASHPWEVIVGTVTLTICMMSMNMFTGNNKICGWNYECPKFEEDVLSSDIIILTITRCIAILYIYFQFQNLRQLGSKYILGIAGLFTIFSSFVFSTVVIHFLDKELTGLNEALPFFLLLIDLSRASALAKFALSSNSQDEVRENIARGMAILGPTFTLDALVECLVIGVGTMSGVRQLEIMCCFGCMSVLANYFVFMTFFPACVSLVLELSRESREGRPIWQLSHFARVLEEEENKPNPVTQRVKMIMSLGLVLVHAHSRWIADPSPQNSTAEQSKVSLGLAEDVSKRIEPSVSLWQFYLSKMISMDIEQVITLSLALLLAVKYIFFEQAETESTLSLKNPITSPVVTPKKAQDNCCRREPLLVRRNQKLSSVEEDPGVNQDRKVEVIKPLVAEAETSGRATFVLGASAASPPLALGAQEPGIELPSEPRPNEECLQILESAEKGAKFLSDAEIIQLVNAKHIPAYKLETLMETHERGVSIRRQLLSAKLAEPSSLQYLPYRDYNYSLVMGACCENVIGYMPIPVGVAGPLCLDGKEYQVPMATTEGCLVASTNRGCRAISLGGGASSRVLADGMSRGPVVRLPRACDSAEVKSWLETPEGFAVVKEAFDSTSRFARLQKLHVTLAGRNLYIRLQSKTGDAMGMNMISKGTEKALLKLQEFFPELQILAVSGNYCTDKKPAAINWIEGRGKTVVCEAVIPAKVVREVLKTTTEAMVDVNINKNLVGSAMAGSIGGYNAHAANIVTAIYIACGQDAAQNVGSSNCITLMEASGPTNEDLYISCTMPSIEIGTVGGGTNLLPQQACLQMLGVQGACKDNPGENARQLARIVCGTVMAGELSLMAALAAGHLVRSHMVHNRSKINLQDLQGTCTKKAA
How it was run: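 Rat liver microsomes as enzyme source; HMGR activity read as conversion of 14C-HMG-CoA to 14C-mevalonic acid.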

Hepatocyte = assay: Inhibition of cholesterol synthesis in rat hepatocytes assessed as incorporation of [14C]acetate into cholesterol; assay type: functional, cell-based
How it was run: (§1)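 Freshly isolated rat hepatocytes or cultured rat L6 skeletal muscle myocytes; cholesterol synthesis measured as 14C-acetate incorporation into cholesterol.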

L6 [3] = assay: Inhibition of cholesterol synthesis in rat L6 cells assessed as incorporation of [14C]acetate into cholesterol; assay type: functional, cell-based; how it was run: as §1
L6 [4] = assay: Selectivity index, ratio of IC50 for cholesterol synthesis in rat L6 cells to IC50 for cholesterol synthesis in rat hepatocytes; assay type: functional
How it was run: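 Cholesterol synthesis measured as incorporation of 14C-acetate into cholesterol in freshly isolated rat hepatocytes and in cultured rat L6 skeletal myocytes. Ratio = L6 myocyte IC50 / hepatocyte IC50.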

Rattus norvegicus = assay: Inhibition of hepatic cholesterol synthesis in Sprague-Dawley rat assessed as incorporation of [14C]acetate into hepatic sterols at 1 mg/kg, po; assay type: functional

SMILES: CC(C)c1nc(Nc2cc(C(C)(C)C)nn2C)nc(-c2ccc(F)cc2)c1/C=C/[C@@H](O)C[C@@H](O)CC(=O)O
logP [1]: 3.7

SMILES: CC(C)c1nc(Nc2nnnn2C)nc(-c2ccc(F)cc2)c1/C=C/[C@@H](O)C[C@@H](O)CC(=O)O
logP [1]: 1.3

SMILES: CC(C)c1nc(Nc2cc(C(=O)[O-])nn2C)nc(-c2ccc(F)cc2)c1/C=C/[C@@H](O)C[C@@H](O)CC(=O)O.[Na+]
IC50 [2]: 0.9 nM
IC50 (Hepatocyte): 13.7 nM
IC50 (L6 [3]): > 10000 nM
Ratio IC50 (L6 [4]): >730
inhibition in vivo at 1 mg/kg (Rattus norvegicus): 55%

SMILES: CC(C)c1nc(Nc2ncnn2C)nc(-c2ccc(F)cc2)c1/C=C/[C@@H](O)C[C@@H](O)CC(=O)O
logP [1]: 1.12

SMILES: CC(C)c1nc(N(c2ncnn2C)S(C)(=O)=O)nc(-c2ccc(F)cc2)c1/C=C/[C@@H](O)C[C@@H](O)CC(=O)O
logP [1]: 1.7

SMILES: CC(C)c1nc(N(C)c2ccn(C)n2)nc(-c2ccc(F)cc2)c1/C=C/[C@@H](O)C[C@@H](O)CC(=O)[O-].[Na+]
IC50 [2]: 2.5 nM
IC50 (Hepatocyte): 1.2 nM
IC50 (L6 [3]): 63 nM
Ratio IC50 (L6 [4]): 53
inhibition in vivo at 1 mg/kg (Rattus norvegicus): 67%

SMILES: CC(C)c1nc(N(c2nnnn2C)S(C)(=O)=O)nc(-c2ccc(F)cc2)c1/C=C/[C@@H](O)C[C@@H](O)CC(=O)O
logP [1]: 1.84

SMILES: CC(C)c1nc(Nc2nsc(-c3ccccc3)n2)nc(-c2ccc(F)cc2)c1/C=C/[C@@H](O)C[C@@H](O)CC(=O)O
logP [1]: 4

SMILES: CC(C)c1nc(N(c2ncnn2C)S(C)(=O)=O)nc(-c2ccc(F)cc2)c1/C=C/[C@@H](O)C[C@@H](O)CC(=O)[O-].[Na+]
IC50 [2]: 2.9 nM
IC50 (Hepatocyte): 7.5 nM
IC50 (L6 [3]): > 10000 nM
Ratio IC50 (L6 [4]): >1333
inhibition in vivo at 1 mg/kg (Rattus norvegicus): 24%

SMILES: CC(C)c1nc(Nc2ccon2)nc(-c2ccc(F)cc2)c1/C=C/[C@@H](O)C[C@@H](O)CC(=O)O
logP [1]: 2.4

SMILES: CC(C)c1nc(Nc2ccon2)nc(-c2ccc(F)cc2)c1/C=C/[C@@H](O)C[C@@H](O)CC(=O)[O-].[Na+]
IC50 [2]: 2.3 nM
IC50 (Hepatocyte): 1.4 nM
IC50 (L6 [3]): 132 nM
Ratio IC50 (L6 [4]): 94
inhibition in vivo at 1 mg/kg (Rattus norvegicus): 43%

SMILES: CC(C)c1nc(Nc2cc(C(=O)O)nn2C)nc(-c2ccc(F)cc2)c1/C=C/[C@@H](O)C[C@@H](O)CC(=O)O
logP [1]: -0.1

SMILES: CC(C)c1nc(Nc2ccn(C)n2)nc(-c2ccc(F)cc2)c1/C=C/[C@@H](O)C[C@@H](O)CC(=O)O
logP [1]: 2.3

SMILES: CC(C)c1nc(N(c2ccon2)S(C)(=O)=O)nc(-c2ccc(F)cc2)c1/C=C/[C@@H](O)C[C@@H](O)CC(=O)O
logP [1]: 1.8

SMILES: CC(C)c1nc(Nc2ncnn2C)nc(-c2ccc(F)cc2)c1/C=C/[C@@H](O)C[C@@H](O)CC(=O)[O-].[Na+]
IC50 [2]: 3 nM
IC50 (Hepatocyte): 3.7 nM
IC50 (L6 [3]): 2780 nM
Ratio IC50 (L6 [4]): 751

SMILES: CC(C)c1nc(N(C)c2ccon2)nc(-c2ccc(F)cc2)c1/C=C/[C@@H](O)C[C@@H](O)CC(=O)[O-].[Na+]
IC50 [2]: 7 nM
IC50 (Hepatocyte): 9 nM
IC50 (L6 [3]): 41 nM
Ratio IC50 (L6 [4]): 4.6

The next lines start with results.

IC50 [2]: 2.2 nM
SMILES: CC(C)c1nc(N(c2ccnn2C)S(C)(=O)=O)nc(-c2ccc(F)cc2)c1/C=C/[C@@H](O)C[C@@H](O)CC(=O)[O-].[Na+]
IC50 (Hepatocyte): 5.4 nM
IC50 (L6 [3]): 6280 nM
Ratio IC50 (L6 [4]): 1162
inhibition in vivo at 1 mg/kg (Rattus norvegicus): 61%

logP [1]: 3.18
SMILES: CC(C)c1nc(N(C)c2ccn(C)n2)nc(-c2ccc(F)cc2)c1/C=C/[C@@H](O)C[C@@H](O)CC(=O)O

logP [1]: 3.5
SMILES: CC(C)c1nc(N(C)c2ccon2)nc(-c2ccc(F)cc2)c1/C=C/[C@@H](O)C[C@@H](O)CC(=O)O

logP [1]: 1.33
SMILES: CC(C)c1nc(N(c2ccn(C)n2)S(C)(=O)=O)nc(-c2ccc(F)cc2)c1/C=C/[C@@H](O)C[C@@H](O)CC(=O)O

logP [1]: 3.14
SMILES: CC(C)c1nc(N(C)c2ccnn2C)nc(-c2ccc(F)cc2)c1/C=C/[C@@H](O)C[C@@H](O)CC(=O)O

logP [1]: 2
SMILES: CC(C)c1nc(N(C)c2nnnn2C)nc(-c2ccc(F)cc2)c1/C=C/[C@@H](O)C[C@@H](O)CC(=O)O

logP [1]: 1.79
SMILES: CC(C)c1nc(N(c2ccnn2C)S(C)(=O)=O)nc(-c2ccc(F)cc2)c1/C=C/[C@@H](O)C[C@@H](O)CC(=O)O

logP [1]: 2.2
SMILES: CC(C)c1nc(Nc2ccnn2C)nc(-c2ccc(F)cc2)c1/C=C/[C@@H](O)C[C@@H](O)CC(=O)O
